Test results published in ChEMBL document CHEMBL5506013, “Mitochondria-Selective Dicationic Small-Molecule Ligand Targeting G-Quadruplex Structures for Human Colorectal Cancer Therapy” (J Med Chem, 2024).
Activity calls are given as the source filed them. No cut-off for these calls is given here.

Assays:
[1] = system: Quadruplex DNA; assay: Binding affinity to Mito 0.5-16 G4 DNA (unknown origin) assessed as change in melting temperature at 5 uM by circular dichroism spectroscopic analysis; assay type: nucleic-acid assay
[2] = Toxicity in BALB/c nude mouse assessed as effect on liver at 5 mg/kg, iv measured after 16 hrs post injection by H and E staining based analysis; assay type: organism-based; conditions: in vivo
[3] = Drug localization in human HCT-116 cells by measuring red foci at 4 uM incubated for 1 hr in presence of FCCP by hoechst33342 staining based analysis; assay type: ADME, cell-based; conditions: hct-116, 1 h
How it was run: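 Pretreatment of live HCT116 cells: FCCP 1 uM for 20 min, cyclosporin A 1 uM for 24 h, DMOG 100 uM for 24 h, or MitoPDS at several concentrations for 3 h (applied after dye loading). Cells loaded with ligand 4 uM (excitation 488 nm) for 1 h and Hoechst33342 1 uM for 30 min. Red foci counted by confocal imaging in 100 cells. Mean ± SEM, t test.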

[4] = system: HCT-116; assay: Downregulation of ATP8 protein level in human HCT-116 cells at upto 4 uM incubated for 48 hrs by Western blot analysis; assay type: functional, cell-based
[5] = system: HCT-116; assay: Induction of apoptosis in human HCT-116 cells measured after 72 hrs by annexin V-BUV396 and 7-AAD staining based flow cytometry analysis; assay type: functional, cell-based; conditions: dose <= 4.0 µM
How it was run: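 HCT116 cells treated at 0-4 uM for 72 h, stained with Annexin V-BUV396 and 7-AAD, and the apoptotic fraction quantified by flow cytometry.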

[6] = biological target: Quadruplex DNA; assay: Binding affinity to mito 78 G4 DNA (unknown origin) assessed as dissociation constant measured upto 150 secs by isothermal titration calorimetry assay; assay type: nucleic-acid assay
[7] = Drug localization in human HCT-116 cells overexpressing […] by measuring red foci at 4 uM incubated for 1 hr by hoechst33342 staining based analysis; assay type: ADME, cell-based; conditions: hct-116, 1 h
[8] = system: HCT-116; assay: Induction of morphological changes in human HCT-116 cells at 4 uM by microscopy based analysis; assay type: functional, cell-based
How it was run: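 HCT116 and HFF1 cells treated with ligand at 4 uM alongside untreated controls. Morphology examined by microscopy at 100x.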

[9] = system: Quadruplex DNA; assay: Binding affinity to mito 29 G4 DNA (unknown origin) assessed as dissociation constant measured upto 150 secs by isothermal titration calorimetry assay; assay type: nucleic-acid assay; conditions: time <= 150.0 sec
[10] = system: Quadruplex DNA; assay: Binding affinity to mito 81 G4 DNA (unknown origin) assessed as increase in fluorescence intensity by fluorescence spectrophotometric analysis; assay type: nucleic-acid assay
How it was run: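 Fluorescence titration in buffer. Ligand at 5 uM mixed with 20 uM pre-annealed DNA (95 °C for 10 min, slow cooling). Emission collected at 550-800 nm and monitored at 650 nm. Result reported as fold enhancement F/F0 over ligand alone.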

[11] = Toxicity in BALB/c nude mouse assessed as change in lymphocyte count at 5 mg/kg, iv administered every two days for 16 days; assay type: organism-based; conditions: in vivo, 384 h, time 16 day
How it was run: (§1)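 HCT116 xenograft-bearing male Balb/c nude mice (6/group) dosed iv at 5 mg/kg every two days or with PBS. Whole blood collected at sacrifice on day 16 for hematology parameters.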

[12] = system: HCT-116; assay: Inhibition of cell proliferation in human HCT-116 cells at upto 4 uM measured after 7 days by colony formation assay; assay type: functional, cell-based; conditions: time 7.0 day
How it was run: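 Colony formation: HCT116 cells treated for 7 days at 0, 1, 2 or 4 uM, colonies counted and quantified; mean ± SD.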

[13] = system: Quadruplex DNA; assay: Binding affinity to Mito 78 G4 DNA (unknown origin) assessed as change in melting temperature at 5 uM by circular dichroism spectroscopic analysis; assay type: nucleic-acid assay
[14] = system: HCT-116; assay: Inhibition of cell migration in human HCT-116 cells at upto 4 uM measured after 72 hrs by transwell assay relative to control; assay type: functional; conditions: up to 4 µM
How it was run: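 Transwell migration of HCT116 cells treated for 72 h at 0, 1, 2 or 4 uM, imaged at 100x and quantified; mean ± SD.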

[15] = Drug localization in human HCT-116 cells by measuring red foci at 4 uM incubated for 1 hr in presence of DNA I by hoechst33342 staining based analysis; assay type: ADME, cell-based; conditions: hct-116, 1 h
How it was run: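 Live HCT116 cells loaded with ligand 4 uM for 1 h and Hoechst33342 1 uM for 30 min, then fixed. Fixed cells digested with 200 units DNase I or RNase A for 3 h. Red foci imaged by confocal microscopy in 100 cells. Mean ± SEM, t test.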

[16] = Toxicity in BALB/c nude mouse assessed as change in mean red blood cell hemoglobin concentration at 5 mg/kg, iv administered every two days for 16 days; assay type: organism-based; conditions: in vivo, 384 h, time 16 day; how it was run: as §1
[17] = system: HCT-116; assay: Antitumor activity against human HCT-116 cells xenografted in Balb/c nude mouse model assessed as induction of apoptosis at 5 mg/kg, iv administered every two days for 16 days by TUNEL staining based analysis; assay type: functional, organism-based; conditions: time 16.0 day
How it was run: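 Tumours came from HCT116-xenografted male Balb/c nude mice given 5 mg/kg i.v. every two days, or PBS, for 16 days. Tumour tissue sections were stained by TUNEL for apoptosis and by Ki67 immunofluorescence for proliferation, then compared with the control group.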

[18] = system: HCT-116; assay: Upregulation of p16 level in human HCT-116 cells at upto 4 uM measured after 72 hrs by Western blot analysis; assay type: functional, cell-based
How it was run: (§2)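 HCT116 cells treated with ligand at 0-4 uM for 72 h. Lysates immunoblotted for Lamin B1, p53, p21, p16, gamma-H2A.x, caspase-3 and cleaved caspase-3, with beta-actin as loading control.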

[19] = system: HCT-116; assay: Induction of ROS production in human HCT-116 cells assessed as upregulation of ROS level at upto 4 uM measured after 48 hrs in presence of MitoTEMPO by mito-sox staining based analysis; assay type: functional, cell-based
[20] = system: HCT-116; assay: Induction of mitochondrial permeability transition pore opening in human HCT-116 cells measured after 48 hrs by calcein-AM staining based assay; assay type: functional, cell-based; conditions: dose <= 4.0 µM
[21] = system: HCT-116; assay: Induction of DNA damage in human HCT-116 assessed as increase in gammaH2AX level at upto 4 uM incubated for 72 hrs by Western blot analysis; assay type: functional, cell-based; how it was run: as §2
[22] = Drug localization in mitochondria of human HCT-116 cells at upto 4 uM incubated for 1 hrs by mito-tracker deep red staining based live cell imaging analysis; assay type: ADME; conditions: hct-116, 1 h
[23] = biological target: Quadruplex DNA; assay: Binding affinity to mito 0.5-16 G4 DNA (unknown origin) assessed as dissociation constant measured upto 150 secs by isothermal titration calorimetry assay; assay type: nucleic-acid assay
[24] = system: HCT-116; assay: Downregulation of ATP6 mRNA level in human HCT-116 cells at 0 to 4 uM measured after 48 hrs by qRT-PCR analysis; assay type: functional, cell-based; conditions: dose 0-4 µM
[25] = system: HCT-116; assay: Downregulation of mitochondrial respiratory chain complex-IV level in human HCT-116 cells at upto 4 uM measured after 48 hrs by Western blot analysis; assay type: functional, cell-based
[26] = system: DNA; assay: Binding affinity to HP19 DNA (non-G4 DNA) (unknown origin) assessed as increase in fluorescence intensity by fluorescence spectrophotometric analysis; assay type: nucleic-acid assay
How it was run: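 Oligonucleotides were pre-annealed at 95 °C for 10 min, then cooled slowly. Ligand (5 uM) was mixed with 20 uM DNA in buffer. Emission was collected over 550–800 nm, and enhancement was taken at 650 nm as F/F0.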

[27] = system: HFF-1; assay: Downregulation of ND2 mRNA level in human HFF-1 cells at 0 to 4 uM measured after 48 hrs by qRT-PCR analysis; assay type: functional, cell-based; conditions: dose 0-4 µM

- ΔTm [1]: 16.5 °C
- Drug uptake [3]: Not Active
- Kd [6]: 60 nM
- Drug uptake [7]: Active
- Activity [9]: inactive
- Activity [10]: Active
- ΔTm [13]: 11.3 °C
- Drug uptake [15]: Not Active
- Drug uptake [22]: Active
- Kd [23]: 60 nM
- Activity [26]: inactive
Compound: C(=C\c1ccc2ccccc2[n+]1CCCCCCCC[n+]1c(/C=C/c2ccc(N3CCCCC3)cc2)ccc2ccccc21)/c1ccc(N2CCCCC2)cc1.[I-].[I-]
- Activity [2]: Non-Toxic
- Activity [4]: Active
- Activity [5]: Dose-Dependent Effect
- Activity [8]: Active
- Activity [11]: Non-Toxic
- inhibition [12]: Active
- inhibition (INH) [14]: 40%
- Activity [16]: Non-Toxic
- Activity [17]: Active
- Activity [18]: Active
- Activity [19]: inactive
- Activity [20]: Dose-Dependent Effect
- Activity [21]: Active
- Activity [24]: Active
- Activity [25]: Active
- Activity [27]: Active
